Reference: ChEMBL document CHEMBL4017487, “Design and Synthesis of γ- and δ-Lactam M1 Positive Allosteric Modulators (PAMs): Convulsion and Cholinergic Toxicity of an M1-Selective PAM with Weak Agonist Activity” (J Med Chem, 2017)
Changes are numbered by the printed parent chain.

How the values were obtained:
[1] = target: T1, Muscarinic acetylcholine receptor M1 (Rattus norvegicus, UniProt P08482); experiment: Agonist activity at muscarinic acetylcholine receptor M1 in Sprague-Dawley rat brain hippocampal slices assessed as increase in firing rate at CA1 pyramidal neurons after 10 mins by electrophysiology method
T1 sequence (P08482 whole entry): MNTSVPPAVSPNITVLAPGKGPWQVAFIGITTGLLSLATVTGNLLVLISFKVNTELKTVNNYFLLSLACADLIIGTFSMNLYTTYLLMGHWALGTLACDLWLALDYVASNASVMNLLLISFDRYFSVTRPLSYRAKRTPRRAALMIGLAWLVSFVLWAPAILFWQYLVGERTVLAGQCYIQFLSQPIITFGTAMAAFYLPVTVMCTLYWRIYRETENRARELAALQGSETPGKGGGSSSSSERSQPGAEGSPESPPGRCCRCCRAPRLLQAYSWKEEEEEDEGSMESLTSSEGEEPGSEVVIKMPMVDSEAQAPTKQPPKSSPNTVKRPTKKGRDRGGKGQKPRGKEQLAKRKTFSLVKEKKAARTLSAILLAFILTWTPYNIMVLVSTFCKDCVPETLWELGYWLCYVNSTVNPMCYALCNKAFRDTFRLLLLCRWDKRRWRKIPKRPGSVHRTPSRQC
Outline: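 Rat hippocampal slices; spontaneous action potentials recorded from CA1 pyramidal neurons, read as spike rate. Agonist mode has no carbachol; PAM mode uses an EC20 level of carbachol. Top concentration tested was 3 μM.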

Rattus norvegicus [2] = experiment: Toxicity in rat assessed as unbound Cmax in plasma required to show convulsions at 45 mg/kg, po administered as single dose; format: organism-based; conditions: in vivo
[3] = Clearance in rat at 0.5 mg/kg, iv administered as single bolus dose; format: ADME, organism-based; conditions: in vivo
Outline: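 Rat, single IV bolus of 0.5 mg/kg as a solution in 20% HPBCD; observed plasma clearance.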

[4] = target: T2, Muscarinic acetylcholine receptor M2 (Homo sapiens, UniProt P08172); experiment: Agonist activity at human muscarinic acetylcholine receptor M2 expressed in CHO cells assessed as increase in cAMP accumulation after 2 hrs by cAMP-Glo assay; format: cell-based
T2 sequence (P08172 whole entry): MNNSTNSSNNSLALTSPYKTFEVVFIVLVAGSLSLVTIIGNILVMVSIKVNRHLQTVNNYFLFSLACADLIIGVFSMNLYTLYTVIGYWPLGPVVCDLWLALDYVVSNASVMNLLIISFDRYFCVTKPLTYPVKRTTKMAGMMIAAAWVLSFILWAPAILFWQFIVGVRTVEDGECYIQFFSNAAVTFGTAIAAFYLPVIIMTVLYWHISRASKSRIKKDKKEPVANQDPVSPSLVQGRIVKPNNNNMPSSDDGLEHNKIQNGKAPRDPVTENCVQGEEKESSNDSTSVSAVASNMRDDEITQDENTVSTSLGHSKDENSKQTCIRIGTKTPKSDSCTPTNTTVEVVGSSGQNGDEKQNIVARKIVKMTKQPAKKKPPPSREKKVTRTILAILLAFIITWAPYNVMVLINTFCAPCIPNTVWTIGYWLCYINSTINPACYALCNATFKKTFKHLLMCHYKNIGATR
Outline: (§1)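 Recombinant functional human M2–M5 assays, each run in agonist and PAM modes at concentrations up to 10 μM.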

Rattus norvegicus [5] = experiment: Toxicity in rat assessed as unbound Cmax in brain required to show convulsions at 45 mg/kg, po administered as single dose; format: organism-based; conditions: in vivo
[6] = target: T3, Muscarinic acetylcholine receptor M1 (Homo sapiens, UniProt P11229); experiment: Activity at human muscarinic acetylcholine receptor M1 expressed in CHO cells assessed as increase in acetylcholine-induced beta-arrestin recruitment; format: cell-based
T3 sequence (P11229 whole entry): T1 sequence (P08482 whole entry) with V5A, S254T, S309P, K320R, G337A, V413I

[7] = target: T4, Muscarinic acetylcholine receptor M4 (Homo sapiens, UniProt P08173); experiment: Positive allosteric modulation of human muscarinic acetylcholine receptor M4 expressed in CHO cells assessed as increase in acetylcholine-induced cAMP accumulation up to 10 uM after 2 hrs by cAMP-Glo assay; format: cell-based; outline: as §1
T4 sequence (P08173 whole entry): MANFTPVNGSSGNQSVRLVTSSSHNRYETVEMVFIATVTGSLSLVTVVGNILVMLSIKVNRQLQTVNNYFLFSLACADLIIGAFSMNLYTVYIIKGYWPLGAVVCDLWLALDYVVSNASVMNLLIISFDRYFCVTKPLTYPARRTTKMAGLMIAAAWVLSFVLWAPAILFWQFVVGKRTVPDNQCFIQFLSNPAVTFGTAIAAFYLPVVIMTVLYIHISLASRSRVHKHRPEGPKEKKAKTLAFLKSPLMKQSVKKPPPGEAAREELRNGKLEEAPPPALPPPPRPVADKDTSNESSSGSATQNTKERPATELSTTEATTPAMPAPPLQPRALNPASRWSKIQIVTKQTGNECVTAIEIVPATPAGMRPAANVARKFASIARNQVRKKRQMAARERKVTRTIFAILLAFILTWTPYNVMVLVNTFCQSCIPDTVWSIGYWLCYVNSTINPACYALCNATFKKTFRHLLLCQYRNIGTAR

Brain = experiment: Unbound brain concentration in amphetamine-induced hyperlocomotion C57BL/6 mouse at 3.2 mg/kg, sc measured after 1 hr by LC-MS/MS analysis; format: ADME, organism-based; conditions: in vivo
Outline: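 Satellite group of C57BL/6 mice from the amphetamine-stimulated locomotor study, N = 2/dose at 0.32, 1 and 3.2 mg/kg. Dosed sc as a solution in 10/90 Cremophor/water. Unbound plasma and brain concentrations measured at T = 1 h.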

Rattus norvegicus [8] = experiment: Cholinergic toxicity in rat at 1 to 5 mg/kg, po administered as single dose; format: organism-based; conditions: in vivo
Outline: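 Rat single oral dose escalation, 3/sex/dose. 1 and 5 mg/kg as a 0.5% methylcellulose suspension; 15 and 45 mg/kg as a nanosuspension (1.25% w/v hydroxypropyl cellulose SL, 0.05% docusate sodium in water).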

[9] = target: T1, Muscarinic acetylcholine receptor M1; experiment: Positive allosteric modulation of muscarinic acetylcholine receptor M1 in Sprague-Dawley rat brain hippocampal slices assessed as increase in carbachol-induced firing rate at CA1 pyramidal neurons at 3 uM after 10 mins in presence of M1 antagonist VU0255035 by electrophysiology method
Outline: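 Hippocampal CA1 spike-rate assay in PAM mode (EC20 carbachol) with a reportedly M1-selective muscarinic antagonist added to the slices.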

Cc1cc2c(cc1Cc1ccc(-c3cocn3)cc1)C(=O)N([C@H]1CCOC[C@@H]1O)C2
Activity [1]: Not Active | fCmax (Rattus norvegicus [2]): 2310 nM | clearance [3]: 2.4 mL/min/kg | EC50 [4]: > 10 µM | fCmax (Rattus norvegicus [5]): 440 nM | KA [6]: 60 µM | Activity [7]: Not Active | Drug uptake(free) (Brain): 32 nM | Activity (Rattus norvegicus [8]): Non-Toxic | Activity [9]: Not Active
